Measured values: ChEMBL document CHEMBL4152200, “Targeting the entrance channel of NNIBP: Discovery of diarylnicotinamide 1,4-disubstituted 1,2,3-triazoles as novel HIV-1 NNRTIs with high potency against wild-type and E138K mutant virus” (Eur J Med Chem, 2018)

Tests used:
[1] = test system: Human immunodeficiency virus 1; assay: Antiviral activity against wild-type HIV-1 3B infected in human MT4 cells assessed as inhibition of viral replication after 5 days by MTT assay; assay type: functional, organism-based; details: Human immunodeficiency virus 1, 3B, MT4, 120 h
[2] = Selectivity index, ratio of CC50 for human MT4 cells to EC50 for HIV-1 RES056 harboring reverse transcriptase K103N/Y181C double mutant infected in human MT4 cells; assay type: toxicity, cell-based; details: read-out: Ratio CC50/EC50
In short: (§1)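 SI is CC₅₀ divided by EC₅₀, both by MTT after 5 days in MT-4 cells. CC₅₀ comes from mock-infected cultures run in parallel and is the concentration reducing their viability by 50%. EC₅₀ comes from cultures infected with the given mutant strain at 100–300 CCID₅₀.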

MT4 = assay: Cytotoxicity against human MT4 cells assessed as decrease in cell viability after 5 days by MTT assay; assay type: cell-based; details: mt4, 120 h
In short: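 Mock-infected MT-4 cells, exponentially growing, seeded with compound in culture medium without virus; run in parallel with the antiviral assay. Viability read spectrophotometrically by MTT reduction five days later.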

[3] = Selectivity index, ratio of CC50 for human MT4 cells to EC50 for wild-type HIV1 3B; assay type: toxicity; details: read-out: Ratio CC50/EC50
In short: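 Wild-type HIV-1 IIIB at 100–300 CCID50 added to MT-4 cells with compound, with mock-infected wells in parallel. MTT viability was read at day 5. […] SI = CC50/EC50.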

[4] = test system: Human immunodeficiency virus 1; assay: Antiviral activity against HIV-1 RES056 harboring reverse transcriptase K103N/Y181C double mutant infected in human MT4 cells assessed as inhibition of viral replication after 5 days by MTT assay; assay type: functional, organism-based; details: Human immunodeficiency virus 1, RES056, MT4, 120 h
[5] = test system: Human immunodeficiency virus 1; assay: Antiviral activity against HIV1 harboring reverse transcriptase Y188L mutant infected in human MT4 cells assessed as inhibition of viral replication after 5 days by MTT assay; assay type: functional, organism-based; details: Human immunodeficiency virus 1, MT4, 120 h
In short: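 MT-4 cells in exponential growth, resuspended into wells holding HIV-1 stock (IIIB, RES056 K103N/Y181C, F227L/V106A, L100I, K103N, E138K, Y181C or Y188L) at 100–300 CCID₅₀, or into mock-infected wells. Viability read by MTT reduction to formazan, measured spectrophotometrically 5 days post-infection. EC₅₀ is the concentration giving 50% protection against virus-induced cytotoxicity.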

[6] = test system: Human immunodeficiency virus 1; assay: Resistance factor, ratio of EC50 for HIV1 harboring reverse transcriptase L100I mutant to EC50 for wild-type HIV-1 3B; assay type: functional
In short: (§2)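 Resistance fold is EC₅₀ against the mutant strain divided by EC₅₀ against WT IIIB. Both EC₅₀ values come from the 5-day MTT protection assay in MT-4 cells infected with 100–300 CCID₅₀ of virus.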

[7] = test system: Human immunodeficiency virus 1; assay: Resistance factor, ratio of EC50 for HIV1 harboring reverse transcriptase K103N mutant to EC50 for wild-type HIV-1 3B; assay type: functional; in short: as §2
[8] = test system: Human immunodeficiency virus 1; assay: Resistance factor, ratio of EC50 for HIV1 harboring reverse transcriptase Y181C mutant to EC50 for wild-type HIV-1 3B; assay type: functional; in short: as §2
[9] = test system: Human immunodeficiency virus 1; assay: Antiviral activity against HIV1 harboring reverse transcriptase Y181C mutant infected in human MT4 cells assessed as inhibition of viral replication after 5 days by MTT assay; assay type: functional, organism-based; details: Human immunodeficiency virus 1, MT4, 120 h
[10] = test system: Human immunodeficiency virus 1; assay: Resistance factor, ratio of EC50 for HIV1 harboring reverse transcriptase E138K mutant to EC50 for wild-type HIV-1 3B; assay type: functional; in short: as §2
[11] = test system: Human immunodeficiency virus 1; assay: Antiviral activity against HIV1 harboring reverse transcriptase F227L/V106A double mutant infected in human MT4 cells assessed as inhibition of viral replication after 5 days by MTT assay; assay type: functional, organism-based; details: Human immunodeficiency virus 1, MT4, 120 h
[12] = test system: Human immunodeficiency virus 1; assay: Antiviral activity against HIV1 harboring reverse transcriptase K103N mutant infected in human MT4 cells assessed as inhibition of viral replication after 5 days by MTT assay; assay type: functional, organism-based; details: Human immunodeficiency virus 1, MT4, 120 h
[13] = test system: Human immunodeficiency virus 1; assay: Antiviral activity against HIV1 harboring reverse transcriptase L100I mutant infected in human MT4 cells assessed as inhibition of viral replication after 5 days by MTT assay; assay type: functional, organism-based; details: Human immunodeficiency virus 1, MT4, 120 h
[14] = test system: Human immunodeficiency virus 1; assay: Resistance factor, ratio of EC50 for HIV1 harboring reverse transcriptase F227L/V106A mutant to EC50 for wild-type HIV-1 3B; assay type: functional; in short: as §2
[15] = test system: Human immunodeficiency virus 1; assay: Resistance factor, ratio of EC50 for HIV1 harboring reverse transcriptase Y188L mutant to EC50 for wild-type HIV-1 3B; assay type: functional; in short: as §2
[16] = test system: Human immunodeficiency virus 1; assay: Antiviral activity against HIV1 harboring reverse transcriptase E138K mutant infected in human MT4 cells assessed as inhibition of viral replication after 5 days by MTT assay; assay type: functional, organism-based; details: Human immunodeficiency virus 1, MT4, 120 h
[17] = Selectivity index, ratio of CC50 for human MT4 cells to EC50 for HIV1 harboring reverse transcriptase E138K mutant; assay type: toxicity; details: read-out: Ratio CC50/EC50; in short: as §1
[18] = Selectivity index, ratio of CC50 for human MT4 cells to EC50 for HIV1 harboring reverse transcriptase Y181C mutant; assay type: toxicity; details: read-out: Ratio CC50/EC50; in short: as §1
[19] = Selectivity index, ratio of CC50 for human MT4 cells to EC50 for HIV1 harboring reverse transcriptase L100I mutant; assay type: toxicity; details: read-out: Ratio CC50/EC50; in short: as §1
[20] = Selectivity index, ratio of CC50 for human MT4 cells to EC50 for HIV1 harboring reverse transcriptase Y188L mutant; assay type: toxicity; details: read-out: Ratio CC50/EC50; in short: as §1
[21] = Selectivity index, ratio of CC50 for human MT4 cells to EC50 for HIV1 harboring reverse transcriptase F227L/V106A mutant; assay type: toxicity; details: read-out: Ratio CC50/EC50; in short: as §1
[22] = Selectivity index, ratio of CC50 for human MT4 cells to EC50 for HIV1 harboring reverse transcriptase K103N mutant; assay type: toxicity; details: read-out: Ratio CC50/EC50; in short: as §1

With `CCOC(=O)CCn1cc(CNC(=O)c2cnc(Nc3ccc(C#N)cc3)cc2Oc2c(C)cc(C)cc2C)nn1` the EC50 [1] was 847 nM, the selectivity ratio [2] was less than 1 and the CC50 (MT4) was 21500 nM. It also gave a selectivity ratio [3] of 25 and an EC50 [4] greater than 21500 nM.

Compound `Cc1cc(C)c(Oc2cc(Nc3ccc(C#N)cc3)ncc2C(=O)NCc2cn(Cc3cccc(C#N)c3)nn2)c(C)c1` has an EC50 [1] of 25 nM, a CC50 (MT4) of no less than 130000 nM and an EC50 [4] greater than 130000 nM.

For `CC(C)Nc1cccnc1N1CCN(C(=O)c2cc3cc(NS(C)(=O)=O)ccc3[nH]2)CC1` [DELAVIRDINE], the EC50 [5] was 840 nM, the EC50 [1] was 38 nM and the “Ratio EC50” value [6] was 66.8. For the same compound, the “Ratio EC50” value [7] was 78.9, the “Ratio EC50” value [8] was 64.7 and the EC50 [9] was 2460 nM. The “Ratio EC50” value [10] was 1.3, the EC50 [11] was 2270 nM and the EC50 [12] was 3000 nM. The EC50 [13] was 2540 nM, the “Ratio EC50” value [14] was 59.7 and the “Ratio EC50” value [15] was 22.1. The EC50 [16] was 51 nM.

For `Cc1cc(C)c(Oc2cc(Nc3ccc(C#N)cc3)ncc2C(=O)NCc2cn(Cc3ccccc3C)nn2)c(C)c1`, the EC50 [1] was 77 nM, the CC50 (MT4) was no less than 164000 nM and the EC50 [4] was greater than 164000 nM.

`Cc1cc(C)c(Oc2cc(Nc3ccc(C#N)cc3)ncc2C(=O)NCc2cn(Cc3cccc(Cl)c3)nn2)c(C)c1` showed an EC50 [1] of 104 nM, a selectivity ratio [2] of less than 1 and a CC50 (MT4) of 187000 nM. The selectivity ratio [3] was 1800 and the EC50 [4] was greater than 187000 nM.

For `Cc1cc(C)c(Oc2cc(Nc3ccc(C#N)cc3)ncc2C(=O)NCc2cn(Cc3ccccc3Cl)nn2)c(C)c1`, the EC50 [1] was 104 nM, the CC50 (MT4) was no less than 188000 nM and the EC50 [4] was greater than 188000 nM.

`Cc1ccc(Cn2cc(CNC(=O)c3cnc(Nc4ccc(C#N)cc4)cc3Oc3c(C)cc(C)cc3C)nn2)cc1` showed an EC50 [1] of 167 nM, a selectivity ratio [2] of less than 1 and a CC50 (MT4) of 165000 nM. It also gave a selectivity ratio [3] of 990 and an EC50 [4] greater than 165000 nM.

For `Cc1cc(C#N)cc(C)c1Oc1nc(Nc2ccc(C#N)cc2)nc(N)c1Br` [ETRAVIRINE], the EC50 [5] was 11 nM and the EC50 [11] was 5 nM.

Compound `Cc1cc(C)c(Oc2cc(Nc3ccc(C#N)cc3)ncc2C(=O)NCc2cn(Cc3cccc(F)c3)nn2)c(C)c1` has an EC50 [1] of 79 nM, a CC50 (MT4) of no less than 205000 nM and an EC50 [4] greater than 205000 nM.

With `Cc1cc(C)c(Oc2cc(Nc3ccc(C#N)cc3)ncc2C(=O)NCc2cn(Cc3ccc(Cl)cc3)nn2)c(C)c1` the EC50 [1] was 194 nM, the CC50 (MT4) was no less than 120000 nM and the EC50 [4] was greater than 120000 nM.

With `Cc1cc(C)c(Oc2cc(Nc3ccc(C#N)cc3)ncc2C(=O)NCc2cn(Cc3ccccc3C#N)nn2)c(C)c1` the EC50 [1] was 39 nM, the CC50 (MT4) was greater than 220000 nM and the EC50 [4] was greater than 220000 nM.

`Cc1cc(C)c(Oc2cc(Nc3ccc(C#N)cc3)ncc2C(=O)NCc2cn(CCC#N)nn2)c(C)c1` showed an EC50 [5] of 2240 nM, an EC50 [1] of 20 nM and a selectivity ratio [17] of 2630. For the same compound, the selectivity ratio [18] was 450, the “Ratio EC50” value [6] was 53 and the selectivity ratio [19] was 38. The “Ratio EC50” value [7] was 12.5, the “Ratio EC50” value [8] was 4.5 and the selectivity ratio [20] was 18. For the same compound, the CC50 (MT4) was 40200 nM, the EC50 [9] was 89 nM and the “Ratio EC50” value [10] was 0.8. The EC50 [11] was 330 nM, the EC50 [12] was 250 nM and the EC50 [4] was 2310 nM. For the same compound, the EC50 [13] was 1060 nM, the “Ratio EC50” value [14] was 16.5 and the selectivity ratio [21] was 121. For the same compound, the “Ratio EC50” value [15] was 112, the selectivity ratio [22] was 158 and the EC50 [16] was 15 nM.
